Source: ChEMBL document CHEMBL2346664, “Synthesis, characterization and in vitro anticancer evaluation of novel 1,2,4-triazolin-3-one derivatives” (2013)

Experiments:
Type in all cases: functional
MDA-MB-435 [1] = assay: Growth inhibition of human MDA-MB-435 cells assessed as cell growth at 10 '-8 M after 48 hrs by sulforhodamine B assay; conditions: MDA-MB-435, 48 h, read-out: Activity
HCT-116 [2] = assay: Growth inhibition of human HCT116 cells assessed as cell growth at 10 '-5 M after 48 hrs by sulforhodamine B assay; conditions: HCT-116, 48 h, read-out: Activity
[3] = Growth inhibition of human Hs 578T cells assessed as cell growth at 10 '-6 M after 48 hrs by sulforhodamine B assay; conditions: read-out: Activity
OVCAR-4 [4] = assay: Growth inhibition of human OVCAR4 cells assessed as growth inhibition at 10 uM after 48 hrs by sulforhodamine B assay; conditions: OVCAR-4, 48 h, read-out: GI
[5] = Growth inhibition of human HCC2998 cells assessed as growth inhibition at 10 uM after 48 hrs by sulforhodamine B assay; conditions: HCC 2998, 48 h, read-out: GI
SF-295 = assay: Growth inhibition of human SF295 cells assessed as cell growth at 10 '-7 M after 48 hrs by sulforhodamine B assay; conditions: SF-295, 48 h, read-out: Activity
OVCAR-5 = assay: Growth inhibition of human OVCAR5 cells assessed as growth inhibition at 10 uM after 48 hrs by sulforhodamine B assay; conditions: OVCAR-5, 48 h, read-out: GI
CAKI-1 = assay: Growth inhibition of human CAKI-1 cells assessed as cell growth at 10 '-4 M after 48 hrs by sulforhodamine B assay; conditions: CAKI-1, 48 h, read-out: Activity
Summary of the method: (§1)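 Percent growth at each of the five concentrations of the 48 h continuous-exposure NCI SRB screen. Drug stocks were in DMSO at 400× the top final concentration and diluted in medium with gentamicin. Growth was calculated as [(Ti-Tz)/(C-Tz)]×100 when Ti ≥ Tz, or [(Ti-Tz)/Tz]×100 when Ti < Tz. Tz plates were fixed at drug addition; untreated wells served as control. Absorbance was read at 515 nm.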

A498 = assay: Growth inhibition of human A498 cells assessed as cell growth at 10 '-6 M after 48 hrs by sulforhodamine B assay; conditions: A498, 48 h, read-out: Activity; summary of the method: as §1
HOP-92 = assay: Growth inhibition of human HOP92 cells assessed as growth inhibition at 10 uM after 48 hrs by sulforhodamine B assay; conditions: HOP-92, 48 h, read-out: GI
COLO 205 = assay: Growth inhibition of human COLO205 cells assessed as growth inhibition at 10 uM after 48 hrs by sulforhodamine B assay; conditions: COLO 205, 48 h, read-out: GI
NCI-H522 [6] = assay: Growth inhibition of human NCI-H522 cells assessed as cell growth at 10 '-8 M after 48 hrs by sulforhodamine B assay; conditions: NCI-H522, 48 h, read-out: Activity
OVCAR-4 [7] = assay: Growth inhibition of human OVCAR4 cells assessed as cell growth at 10 '-6 M after 48 hrs by sulforhodamine B assay; conditions: OVCAR-4, 48 h, read-out: Activity
SW-620 = assay: Growth inhibition of human SW620 cells assessed as cell growth at 10 '-6 M after 48 hrs by sulforhodamine B assay; conditions: SW-620, 48 h, read-out: Activity
OVCAR-3 = assay: Growth inhibition of human OVCAR3 cells assessed as growth inhibition at 10 uM after 48 hrs by sulforhodamine B assay; conditions: OVCAR-3, 48 h, read-out: GI
MDA-MB-231 = assay: Growth inhibition of human MDA-MB-231 cells assessed as cell growth at 10 '-8 M after 48 hrs by sulforhodamine B assay; conditions: MDA-MB-231, 48 h, read-out: Activity
IGROV-1 = assay: Growth inhibition of human IGROV1 cells assessed as cell growth at 10 '-4 M after 48 hrs by sulforhodamine B assay; conditions: IGROV-1, 48 h, read-out: Activity
MDA-MB-435 [8] = assay: Growth inhibition of human MDA-MB-435 cells assessed as cell growth at 10 '-4 M after 48 hrs by sulforhodamine B assay; conditions: MDA-MB-435, 48 h, read-out: Activity
SK-MEL-5 = assay: Growth inhibition of human SK-MEL-5 cells assessed as growth inhibition at 10 uM after 48 hrs by sulforhodamine B assay; conditions: SK-MEL-5, 48 h, read-out: GI
HCT-116 [9] = assay: Growth inhibition of human HCT116 cells assessed as cell growth at 10 '-6 M after 48 hrs by sulforhodamine B assay; conditions: HCT-116, 48 h, read-out: Activity
NCI-H23 = assay: Growth inhibition of human NCI-H23 cells after 48 hrs by sulforhodamine B assay; conditions: NCI-H23, 48 h
Summary of the method: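 NCI 60-cell-line five-dose screen. Cells were plated at 5,000–40,000/well by doubling time and grown 24 h at 37 °C, 5% CO2. Time-zero plates were TCA-fixed. Drug from DMSO stock was tested at 0.01, 0.1, 1, 10 and 100 µM final for 48 h continuous exposure. Read-out was SRB at 515 nm. GI50 is the concentration giving 50% reduction in net protein increase versus untreated control.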

OVCAR-4 [10] = assay: Growth inhibition of human OVCAR4 cells assessed as cell growth at 10 '-7 M after 48 hrs by sulforhodamine B assay; conditions: OVCAR-4, 48 h, read-out: Activity
BT-549 [11] = assay: Growth inhibition of human BT549 cells after 48 hrs by sulforhodamine B assay; conditions: BT-549, 48 h
Summary of the method: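 NCI 60-cell-line five-dose screen at 0.01, 0.1, 1, 10 and 100 µM final. Cells were plated at 5,000–40,000/well and grown 24 h at 37 °C, 5% CO2, then exposed to drug continuously for 48 h. Adherent cells were fixed with cold TCA (10% final) and stained with SRB; absorbance read at 515 nm. GI50 is the concentration where [(Ti-Tz)/(C-Tz)]×100 = 50, with Tz plates fixed at drug addition.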

NCI-H522 [12] = assay: Growth inhibition of human NCI-H522 cells assessed as growth inhibition at 10 uM after 48 hrs by sulforhodamine B assay; conditions: NCI-H522, 48 h, read-out: GI
T47D = assay: Growth inhibition of human T47D cells assessed as cell growth at 10 '-6 M after 48 hrs by sulforhodamine B assay; conditions: read-out: Activity
HT-29 = assay: Growth inhibition of human HT-29 cells assessed as cell growth at 10 '-5 M after 48 hrs by sulforhodamine B assay; conditions: HT-29, 48 h, read-out: Activity
RPMI-8226 = assay: Growth inhibition of human RPMI8226 cells assessed as cell growth at 10 '-6 M after 48 hrs by sulforhodamine B assay; conditions: RPMI-8226, 48 h, read-out: Activity
SNB-19 = assay: Growth inhibition of human SNB19 cells assessed as cell growth at 10 '-4 M after 48 hrs by sulforhodamine B assay; conditions: SNB-19, 48 h, read-out: Activity
BT-549 [13] = assay: Growth inhibition of human BT549 cells assessed as cell growth at 10 '-7 M after 48 hrs by sulforhodamine B assay; conditions: BT-549, 48 h, read-out: Activity; summary of the method: as §1
[14] = read-out: LD50 (the source's name)

With `Cc1cc(=O)oc2cc(OCCn3c(C)nn(-c4ccc(Cl)cc4)c3=O)ccc12` as the molecule, how does the growth at 0.01 µM (MDA-MB-435 [1]) read?
Its growth at 0.01 µM is 99%.

What about the growth at 10 µM (HCT-116 [2]) of the same molecule?
Its growth at 10 µM is 21%.

And the growth at 1 µM [3]?
Its growth at 1 µM is 68%.

And the inhibition of growth at 10 µM (OVCAR-4 [4])?
The inhibition of growth at 10 µM was 32.9%.

What about the inhibition of growth at 10 µM [5] of the same molecule?
The inhibition of growth at 10 µM was 53.3%.

What about the growth at 0.1 µM (SF-295) of the same molecule?
The growth at 0.1 µM was 85%.

What about the inhibition of growth at 10 µM (OVCAR-5) of the same molecule?
Its inhibition of growth at 10 µM is 61.2%.

What about the growth at 100 µM (CAKI-1) of the same molecule?
Its growth at 100 µM is 52%.

And the growth at 1 µM (A498)?
Its growth at 1 µM is 52%.

What about the inhibition of growth at 10 µM (HOP-92) of the same molecule?
The inhibition of growth at 10 µM was 52.6%.

And the inhibition of growth at 10 µM (COLO 205)?
Its inhibition of growth at 10 µM is 89.4%.

What about the growth at 0.01 µM (NCI-H522 [6]) of the same molecule?
The growth at 0.01 µM was 100%.

What about the growth at 1 µM (OVCAR-4 [7]) of the same molecule?
The growth at 1 µM was 88%.

And the growth at 1 µM (SW-620)?
The growth at 1 µM was 68%.

And the inhibition of growth at 10 µM (OVCAR-3)?
Its inhibition of growth at 10 µM is 85.2%.

What about the growth at 0.01 µM (MDA-MB-231) of the same molecule?
The growth at 0.01 µM was 96%.

And the growth at 100 µM (IGROV-1)?
Its growth at 100 µM is 41%.

What about the growth at 100 µM (MDA-MB-435 [8]) of the same molecule?
The growth at 100 µM was -26%.

And the inhibition of growth at 10 µM (SK-MEL-5)?
Its inhibition of growth at 10 µM is 89.2%.

What about the growth at 1 µM (HCT-116 [9]) of the same molecule?
Its growth at 1 µM is 86%.

What about the GI50 (NCI-H23) of the same molecule?
Its GI50 is 2.83 µM.

And the TGI (NCI-H23)?
Its TGI is > 1 µM.

And the CC50 (NCI-H23; [14])?
The CC50 was > 1 µM.

And the growth at 0.1 µM (OVCAR-4 [10])?
The growth at 0.1 µM was 90%.

And the GI50 (BT-549 [11])?
The GI50 was 1.65 µM.

And the TGI (BT-549 [11])?
Its TGI is 9.94 µM.

What about the CC50 (BT-549 [11]; [14]) of the same molecule?
Its CC50 is > 1 µM.

What about the inhibition of growth at 10 µM (NCI-H522 [12]) of the same molecule?
The inhibition of growth at 10 µM was 82.8%.

And the growth at 1 µM (T47D)?
The growth at 1 µM was 89%.

And the growth at 10 µM (HT-29)?
The growth at 10 µM was 14%.

And the growth at 1 µM (RPMI-8226)?
Its growth at 1 µM is 95%.

And the growth at 100 µM (SNB-19)?
The growth at 100 µM was 20%.

And the growth at 0.1 µM (BT-549 [13])?
The growth at 0.1 µM was 104%.
